Numbered stars: 1 amine (or outer) side, 2 acyl side, 3 side chain; on linkers, the order of the positions; unused ones are H or OH. Square brackets hold non-standard residues; d marks the D form. Peptide text beside a SMILES is read from it. X9 = O=C(Cc1nnc([C@H](Cc2ccccc2)N[*:1])[nH]1)[*:2]; X7 = O=C(c1nnc([C@H](Cc2ccccc2)N[*:1])[nH]1)[*:2]; X3 = O=C(c1nnc([C@H](Cc2ccccc2)N[*:1])o1)[*:2]; X4 = O=C(c1noc([C@H](Cc2ccccc2)N[*:1])n1)[*:2]
Key:
Substance-P receptor = Substance-P receptor (Rattus norvegicus, UniProt P14600); assay: Affinity for rat Tachykinin receptor 1 determined in displacement screening by using radioligand 3,4-[3H]-(L-Pro e2) SP.
Mu-type opioid receptor [1] = molecular target: T1, Mu-type opioid receptor (Rattus norvegicus, UniProt P33535); assay: The compound was tested for binding affinity towards rat Opioid receptor mu 1 by displacing [3H]DAMGO.
[2] = Retention time of the compound.
Outline: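 Analytical reversed-phase HPLC on a C-18 column (8 × 100 mm), eluting with CH3CN/H2O/0.1% TFA gradients. The gradient differs by compound: 0-60% at 1 mL/min over 30 min, or 5-65%, 20-60% or 0-60% at 0.5 mL/min over 30 min.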

Mu-type opioid receptor [3] = molecular target: T1, Mu-type opioid receptor; assay: The compound was tested for binding affinity towards [3H]DAMGO, in rat Opioid receptor mu 1
Outline: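 Rat whole-brain (minus cerebellum) membranes from sucrose homogenisation, differential centrifugation and hypotonic lysis, in 50 mM Tris-HCl pH 7.4. […] Incubation 30 min at 25 °C, ended by filtration on PEI-soaked GF-C filters. Triplicates, three experiments, IC50 as mean ± SEM.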

Chain of Substance-P receptor (P14600 whole entry): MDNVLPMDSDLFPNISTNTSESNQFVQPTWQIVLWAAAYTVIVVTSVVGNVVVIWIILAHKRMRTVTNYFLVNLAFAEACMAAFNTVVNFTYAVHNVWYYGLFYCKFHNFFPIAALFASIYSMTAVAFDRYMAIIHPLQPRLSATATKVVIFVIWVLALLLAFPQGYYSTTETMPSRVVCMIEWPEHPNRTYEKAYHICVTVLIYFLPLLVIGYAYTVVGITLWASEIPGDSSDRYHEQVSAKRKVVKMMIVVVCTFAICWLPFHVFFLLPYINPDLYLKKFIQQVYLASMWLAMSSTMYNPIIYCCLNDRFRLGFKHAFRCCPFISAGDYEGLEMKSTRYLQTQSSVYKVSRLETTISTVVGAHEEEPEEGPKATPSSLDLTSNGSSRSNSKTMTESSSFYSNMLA
T1 sequence (P33535 whole entry): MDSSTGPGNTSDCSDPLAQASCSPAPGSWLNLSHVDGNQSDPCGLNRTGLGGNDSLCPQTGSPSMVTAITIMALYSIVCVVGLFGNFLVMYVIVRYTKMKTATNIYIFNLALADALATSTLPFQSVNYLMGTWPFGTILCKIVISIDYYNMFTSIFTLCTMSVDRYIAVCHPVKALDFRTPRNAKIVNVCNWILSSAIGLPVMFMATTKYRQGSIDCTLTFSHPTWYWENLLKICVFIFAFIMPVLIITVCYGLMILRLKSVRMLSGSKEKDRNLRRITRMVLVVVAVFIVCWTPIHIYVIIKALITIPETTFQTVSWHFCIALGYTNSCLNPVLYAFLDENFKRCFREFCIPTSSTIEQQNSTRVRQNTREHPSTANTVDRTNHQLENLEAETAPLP

Compound | IC50 (Substance-P receptor) [nM] | Retention time [2] [min] | other results
C[C@@H](NC(=O)[C@@H](N)Cc1ccc(O)cc1)C(=O)NCC(=O)N(C)[C@@H](Cc1ccccc1)C(=O)NCCO [DAMGO] | > 1000 |  | 
C[C@@H](NC(=O)[C@@H](N)Cc1ccc(O)cc1)C(=O)N[C@@H](Cc1ccccc1)c1nc(CC(=O)N[C@@H](Cc2ccc(O)cc2)C(=O)N2CCC[C@H]2C(=O)N[C@@H](CO)C(N)=O)no1 | > 1000 |  | IC50 (Mu-type opioid receptor [1]): 12 nM
C[C@@H](NC(=O)[C@@H](N)Cc1ccc(O)cc1)C(=O)N[C@@H](Cc1ccccc1)c1nc(CN[C@@H](Cc2ccc(O)cc2)C(=O)N2CCC[C@H]2C(=O)N[C@@H](CO)C(N)=O)no1 |  | 21 | 
C[C@@H](NC(=O)[C@@H](N)Cc1ccc(O)cc1)C(=O)N[C@@H](Cc1ccccc1)c1nc(C(=O)N[C@@H](Cc2ccc(O)cc2)C(=O)N2CCC[C@H]2C(=O)N[C@@H](CO)C(N)=O)no1 | > 1000 |  | IC50 (Mu-type opioid receptor [1]): 17 nM
CSCC[C@H](NC(=O)[C@H](CC(C)C)NC(=O)Cc1nnc([C@H](Cc2ccccc2)NC(=O)[C@H](Cc2ccccc2)NC(=O)[C@H](CCC(N)=O)NC(=O)[C@H](CCC(N)=O)NC(=O)[C@@H]2CCCN2C(=O)[C@H](CCCCN)NC(=O)[C@@H]2CCCN2C(=O)[C@@H](N)CCCNC(=N)N)[nH]1)C(N)=O (H-RPKPQQF[X9]LM-NH2) | > 1000 |  | 
C[C@@H](NC(=O)[C@@H](N)Cc1ccc(O)cc1)C(=O)N[C@@H](Cc1ccccc1)c1nc(N[C@@H](Cc2ccc(O)cc2)C(=O)N2CCC[C@H]2C(=O)N[C@@H](CO)C(N)=O)no1 |  | 22.7 | 
CSCC[C@H](NC(=O)[C@H](CC(C)C)NC(=O)c1noc([C@H](Cc2ccccc2)NC(=O)[C@H](Cc2ccccc2)NC(=O)[C@H](CCC(N)=O)NC(=O)[C@H](CCC(N)=O)NC(=O)[C@@H]2CCCN2C(=O)[C@H](CCCCN)NC(=O)[C@@H]2CCCN2C(=O)[C@@H](N)CCCN=C(N)N)n1)C(N)=O (H-RPKPQQF[X4]LM-NH2) | > 1000 |  | 
C[C@@H](NC(=O)[C@@H](N)Cc1ccc(O)cc1)C(=O)N[C@@H](Cc1ccccc1)c1nnc(CN[C@@H](Cc2ccc(O)cc2)C(=O)N2CCC[C@H]2C(=O)N[C@@H](CO)C(N)=O)o1 |  | 34 | 
CSCC[C@H](NC(=O)[C@H](CC(C)C)NC(=O)c1nnc([C@H](Cc2ccccc2)NC(=O)[C@H](Cc2ccccc2)NC(=O)[C@H](CCC(N)=O)NC(=O)[C@H](CCC(N)=O)NC(=O)[C@@H]2CCCN2C(=O)[C@H](CCCCN)NC(=O)[C@@H]2CCCN2C(=O)[C@@H](N)CCCNC(=N)N)o1)C(N)=O (H-RPKPQQF[X3]LM-NH2) | > 1000 |  | 
CSCC[C@H](NC(=O)[C@H](CC(C)C)NC(=O)c1nnc([C@H](Cc2ccccc2)NC(=O)[C@H](Cc2ccccc2)NC(=O)[C@H](CCC(N)=O)NC(=O)[C@H](CCC(N)=O)NC(=O)[C@@H]2CCCN2C(=O)[C@H](CCCCN)NC(=O)[C@@H]2CCCN2C(=O)[C@@H](N)CCCNC(=N)N)[nH]1)C(N)=O (H-RPKPQQF[X7]LM-NH2) | > 1000 |  | 
C[C@@H](NC(=O)[C@@H](N)Cc1ccc(O)cc1)C(=O)N[C@@H](Cc1ccccc1)c1nnc(CC(=O)N[C@@H](Cc2ccc(O)cc2)C(=O)N2CCC[C@H]2C(=O)N[C@@H](CO)C(N)=O)o1 | > 1000 |  | IC50 (Mu-type opioid receptor [1]): 31 nM
CSCC[C@H](NC(=O)[C@H](CC(C)C)NC(=O)Cc1noc([C@H](Cc2ccccc2)NC(=O)[C@H](Cc2ccccc2)NC(=O)[C@H](CCC(N)=O)NC(=O)[C@H](CCC(N)=O)NC(=O)[C@@H]2CCCN2C(=O)[C@H](CCCCN)NC(=O)[C@@H]2CCCN2C(=O)[C@@H](N)CCCN=C(N)N)n1)C(N)=O (stereo in doubt; form 1) | > 1000 |  | 
C[C@@H](NC(=O)[C@@H](N)Cc1ccc(O)cc1)C(=O)N[C@@H](Cc1ccccc1)c1n[nH]c(N[C@@H](Cc2ccc(O)cc2)C(=O)N2CCC[C@H]2C(=O)N[C@@H](CO)C(N)=O)n1 |  | 20.6 | 
CCOC(=O)Cc1n[nH]c([C@H](Cc2ccccc2)NC(=O)OC(C)(C)C)n1 |  | 22.1 | 
CC(C)(C)OC(=O)N[C@@H](Cc1ccccc1)c1nc(CCO)no1 |  | 30.9 | 
C[C@@H](NC(=O)[C@@H](N)Cc1ccc(O)cc1)C(=O)N[C@@H](Cc1ccccc1)c1nnc(C(=O)N[C@@H](Cc2ccc(O)cc2)C(=O)N2CCC[C@H]2C(=O)N[C@@H](CO)C(N)=O)o1 | > 1000 |  | IC50 (Mu-type opioid receptor [1]): 20 nM
CSCC[C@H](NC(=O)[C@H](CC(C)C)NC(=O)Cc1noc([C@H](Cc2ccccc2)NC(=O)[C@H](Cc2ccccc2)NC(=O)[C@H](CCC(N)=O)NC(=O)[C@H](CCC(N)=O)NC(=O)[C@@H]2CCCN2C(=O)[C@H](CCCCN)NC(=O)[C@@H]2CCCN2C(=O)[C@@H](N)CCCN=C(N)N)n1)C(N)=O (stereo in doubt; form 2) | 307 |  | 
C[C@@H](NC(=O)[C@@H](N)Cc1ccc(O)cc1)C(=O)N[C@@H](Cc1ccccc1)c1nnc(C(=O)N[C@@H](Cc2ccc(O)cc2)C(=O)N2CCC[C@H]2C(=O)N[C@@H](CO)C(N)=O)[nH]1 | > 1000 |  | IC50 (Mu-type opioid receptor [1]): 490 nM
C[C@@H](NC(=O)[C@@H](N)Cc1ccc(O)cc1)C(=O)N[C@@H](Cc1ccccc1)c1nnc(N[C@@H](Cc2ccc(O)cc2)C(=O)N2CCC[C@H]2C(=O)N[C@@H](CO)C(N)=O)o1 |  | 22 | 
C[C@@H](NC(=O)[C@@H](N)Cc1ccc(O)cc1)C(=O)N[C@@H](Cc1ccccc1)c1n[nH]c(CN[C@@H](Cc2ccc(O)cc2)C(=O)N2CCC[C@H]2C(=O)N[C@@H](CO)C(N)=O)n1 |  | 20.2 | 
C[C@@H](NC(=O)[C@@H](N)Cc1ccc(O)cc1)C(=O)N[C@@H](Cc1ccccc1)C(=O)NCC(=O)N[C@@H](Cc1ccc(O)cc1)C(=O)N1CCC[C@H]1C(=O)N[C@@H](CO)C(N)=O [DERMORPHIN] | > 1000 |  | IC50 (Mu-type opioid receptor [3]): 6.2 nM
C[C@@H](NC(=O)[C@@H](N)Cc1ccc(O)cc1)C(=O)N[C@@H](Cc1ccccc1)c1n[nH]c(CC(=O)N[C@@H](Cc2ccc(O)cc2)C(=O)N2CCC[C@H]2C(=O)N[C@@H](CO)C(N)=O)n1 | > 1000 |  | IC50 (Mu-type opioid receptor [1]): 21 nM

Reference: ChEMBL document CHEMBL1132446, “Design, synthesis, and evaluation of Phe-Gly mimetics: heterocyclic building blocks for pseudopeptides” (J Med Chem, 1999)
